According to ChEMBL document CHEMBL1127319, “CNAD: a potent and specific inhibitor of alcohol dehydrogenase” (J Med Chem, 1994):

Substrate: NC(=O)c1ccc[n+]([C@@H]2O[C@H](COP(=O)([O-])OP(=O)(O)OC[C@H]3O[C@@H](n4cnc5c(N)ncnc54)[C@H](O)[C@@H]3O)[C@@H](O)[C@H]2O)c1
Experiment: Michaelis-Menten constant against mammalian liver alcohol dehydrogenase (ADH)
Details: Equus caballus
How it was run: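 NAD is varied and the A340 increase from NADH formation is monitored (ε 6.22 mM-1 cm-1). Buffers differ by enzyme: ADH in 0.1 M phosphate, pH 8.0, with ethanol 1.2 mM; GDH in 0.1 M phosphate, pH 7.0, with 10 μM EDTA; LDH and MDH in 0.05 M Tris-HCl, pH 9.0. At least duplicate.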

B1: Alcohol dehydrogenase 1A (Homo sapiens), P07327 (protein)
chain: MSTAGKVIKCKAAVLWELKKPFSIEEVEVAPPKAHEVRIKMVAVGICGTDDHVVSGTMVTPLPVILGHEAAGIVESVGEGVTTVKPGDKVIPLAIPQCGKCRICKNPESNYCLKNDVSNPQGTLQDGTSRFTCRRKPIHHFLGISTFSQYTVVDENAVAKIDAASPLEKVCLIGCGFSTGYGSAVNVAKVTPGSTCAVFGLGGVGLSAIMGCKAAGAARIIAVDINKDKFAKAKELGATECINPQDYKKPIQEVLKEMTDGGVDFSFEVIGRLDTMMASLLCCHEACGTSVIVGVPPDSQNLSMNPMLLLTGRTWKGAILGGFKSKECVPKLVADFMAKKFSLDALITHVLPFEKINEGFDLLHSGKSIRTILMF
Work on B1 yielded a Km of 25 µM.
